Measurements: ChEMBL document CHEMBL4033671, “Synthesis and biological evaluation of N-(carbobenzyloxy)-l-phenylalanine and N-(carbobenzyloxy)-l-aspartic acid-β-benzyl ester derivatives as potent topoisomerase IIα inhibitors” (Bioorg Med Chem, 2017)

Experiments:
[1] = molecular target: T1, DNA topoisomerase 2-alpha (Homo sapiens, UniProt P11388); assay: Inhibition of human recombinant topoisomerase-2alpha expressed in Escherichia coli assessed as decrease in relaxation of supercoiled DNA pBR322 after 30 mins by ethidium bromide staining-based agarose gel electrophoresis
Summary of the method: (§1)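 Relaxation of 500 ng supercoiled pBR322 by 1 unit human topoisomerase I or IIα in reaction buffer, with or without compound (100 µM; 20 µM for selected compounds). Incubated 37 °C for 30 min, stopped with 0.77% SDS/77 mM EDTA. Products run on 1% agarose in TBE at 83 V for 60 min, stained 30 min in ethidium bromide (0.5 µg/mL), imaged under UV; percent inhibition recorded.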

[2] = molecular target: T2, DNA topoisomerase 1 (Homo sapiens) (UniProt P11387); assay: Inhibition of human recombinant topoisomerase-1 assessed as decrease in relaxation of supercoiled DNA pBR322 at 100 uM after 30 mins by ethidium bromide staining-based agarose gel electrophoresis relative to control; summary of the method: as §1
T2 sequence (whole entry): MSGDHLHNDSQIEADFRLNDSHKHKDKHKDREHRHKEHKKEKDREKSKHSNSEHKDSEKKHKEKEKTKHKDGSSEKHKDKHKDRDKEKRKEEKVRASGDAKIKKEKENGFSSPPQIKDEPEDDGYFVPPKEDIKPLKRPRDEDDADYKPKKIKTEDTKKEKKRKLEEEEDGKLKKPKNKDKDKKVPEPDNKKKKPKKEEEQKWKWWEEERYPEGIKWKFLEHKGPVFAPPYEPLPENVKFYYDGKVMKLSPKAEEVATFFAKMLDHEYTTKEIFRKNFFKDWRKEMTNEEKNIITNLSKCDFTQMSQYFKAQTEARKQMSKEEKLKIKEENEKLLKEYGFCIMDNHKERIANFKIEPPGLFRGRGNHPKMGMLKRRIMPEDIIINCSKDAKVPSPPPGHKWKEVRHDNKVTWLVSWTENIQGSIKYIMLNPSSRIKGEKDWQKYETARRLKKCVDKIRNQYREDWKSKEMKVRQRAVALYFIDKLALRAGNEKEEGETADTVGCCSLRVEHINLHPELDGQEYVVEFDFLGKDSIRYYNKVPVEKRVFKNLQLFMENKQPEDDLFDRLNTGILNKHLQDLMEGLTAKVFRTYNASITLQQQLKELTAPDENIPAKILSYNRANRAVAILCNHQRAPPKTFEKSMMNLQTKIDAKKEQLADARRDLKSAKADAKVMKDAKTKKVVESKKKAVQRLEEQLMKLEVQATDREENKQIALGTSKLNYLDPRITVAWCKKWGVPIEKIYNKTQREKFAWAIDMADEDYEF

[3] = molecular target: T1, DNA topoisomerase 2-alpha; assay: Inhibition of human recombinant topoisomerase-2alpha expressed in Escherichia coli assessed as decrease in relaxation of supercoiled DNA pBR322 at 100 uM after 30 mins by ethidium bromide staining-based agarose gel electrophoresis relative to control; summary of the method: as §1
MCF7 = assay: Antiproliferative activity against human MCF7 cells after 48 hrs by MTT assay; format: functional, cell-based; settings: MCF7, 48 h
Summary of the method: (§2)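 Cells seeded at 5×10⁴ per well, left 12 h, then exposed to serial dilutions (final 0, 5.0, 10.0, 20.0, 40.0, 80.0, 100.0 µM) for 48 h. MTT (5.0 mg/mL stock, 10 µL) added for 4 h, formazan dissolved in DMSO, absorbance read at 490 nm. Inhibition = (1−A_treatment/A_control)×100%; IC50 is the concentration giving 50% growth inhibition. Triplicate wells, at least three independent experiments, mean ± SD.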

[4] = molecular target: T1, DNA topoisomerase 2-alpha; assay: Inhibition of human recombinant topoisomerase-2alpha expressed in Escherichia coli assessed as decrease in relaxation of supercoiled DNA pBR322 at 20 uM after 30 mins by ethidium bromide staining-based agarose gel electrophoresis relative to control; summary of the method: as §1
[5] = molecular target: T2, DNA topoisomerase 1 (Homo sapiens); assay: Inhibition of human recombinant topoisomerase-1 assessed as decrease in relaxation of supercoiled DNA pBR322 at 20 uM after 30 mins by ethidium bromide staining-based agarose gel electrophoresis relative to control; summary of the method: as §1
A549 = assay: Antiproliferative activity against human A549 cells after 48 hrs by MTT assay; format: functional, cell-based; settings: A549, 48 h; summary of the method: as §2
MGC-803 = assay: Antiproliferative activity against human MGC803 cells after 48 hrs by MTT assay; format: functional, cell-based; settings: MGC-803, 48 h; summary of the method: as §2
HeLa = assay: Antiproliferative activity against human HeLa cells after 48 hrs by MTT assay; format: functional, cell-based; summary of the method: as §2

T1 sequence (P11388 whole entry): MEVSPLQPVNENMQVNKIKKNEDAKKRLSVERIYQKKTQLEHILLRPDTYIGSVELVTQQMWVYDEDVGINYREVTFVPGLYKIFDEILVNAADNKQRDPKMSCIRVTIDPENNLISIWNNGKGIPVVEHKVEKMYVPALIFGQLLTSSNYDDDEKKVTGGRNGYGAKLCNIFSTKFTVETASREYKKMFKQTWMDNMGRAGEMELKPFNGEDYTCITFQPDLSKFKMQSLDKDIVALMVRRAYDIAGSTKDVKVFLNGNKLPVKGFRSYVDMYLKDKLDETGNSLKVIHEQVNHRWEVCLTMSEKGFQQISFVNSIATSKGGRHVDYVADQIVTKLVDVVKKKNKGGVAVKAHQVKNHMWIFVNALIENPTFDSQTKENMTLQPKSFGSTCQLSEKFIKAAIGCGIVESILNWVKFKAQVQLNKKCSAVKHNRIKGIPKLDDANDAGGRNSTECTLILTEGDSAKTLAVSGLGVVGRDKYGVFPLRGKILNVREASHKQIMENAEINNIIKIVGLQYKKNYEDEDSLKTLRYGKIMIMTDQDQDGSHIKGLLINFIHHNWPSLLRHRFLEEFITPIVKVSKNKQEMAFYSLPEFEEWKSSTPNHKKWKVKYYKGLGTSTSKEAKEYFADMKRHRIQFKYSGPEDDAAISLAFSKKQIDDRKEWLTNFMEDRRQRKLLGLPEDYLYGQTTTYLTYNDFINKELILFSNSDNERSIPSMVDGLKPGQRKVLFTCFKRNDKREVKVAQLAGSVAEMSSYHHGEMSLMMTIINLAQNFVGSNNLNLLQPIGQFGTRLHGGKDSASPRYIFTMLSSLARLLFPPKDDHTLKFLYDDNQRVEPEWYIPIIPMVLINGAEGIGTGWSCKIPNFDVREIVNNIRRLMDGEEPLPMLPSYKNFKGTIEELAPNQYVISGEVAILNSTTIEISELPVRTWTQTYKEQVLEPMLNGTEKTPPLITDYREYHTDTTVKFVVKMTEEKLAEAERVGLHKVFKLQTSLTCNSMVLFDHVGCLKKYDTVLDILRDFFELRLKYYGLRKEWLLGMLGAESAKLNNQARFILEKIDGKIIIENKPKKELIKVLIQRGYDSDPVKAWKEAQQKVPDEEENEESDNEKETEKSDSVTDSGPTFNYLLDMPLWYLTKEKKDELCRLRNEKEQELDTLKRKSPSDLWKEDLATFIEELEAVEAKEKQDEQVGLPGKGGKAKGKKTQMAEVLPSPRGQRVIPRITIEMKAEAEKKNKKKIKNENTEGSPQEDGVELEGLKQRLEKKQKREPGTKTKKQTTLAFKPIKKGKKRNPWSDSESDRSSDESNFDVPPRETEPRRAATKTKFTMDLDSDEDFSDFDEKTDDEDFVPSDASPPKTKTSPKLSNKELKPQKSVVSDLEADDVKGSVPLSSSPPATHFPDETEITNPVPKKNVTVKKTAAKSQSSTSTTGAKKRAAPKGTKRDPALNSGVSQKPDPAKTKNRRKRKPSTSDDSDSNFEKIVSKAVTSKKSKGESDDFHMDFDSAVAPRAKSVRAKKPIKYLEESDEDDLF

Structure (SMILES) | IC50 [1] [µM] | inhibition [2] [%] | inhibition [3] [%] | IC50 (MCF7) [µM] | inhibition [4] [%] | inhibition [5] [%] | IC50 (A549) [µM] | IC50 (MGC-803) [µM] | IC50 (HeLa) [µM]
O=C(O)C[C@H](NC(=O)OCc1ccccc1)C(=O)O | 27 | – | – | – | – | – | – | – | –
O=C(N[C@@H](Cc1ccccc1)C(=O)N[C@H](COC(=O)c1ccccc1Cl)Cc1ccccc1)OCc1ccccc1 | – | -0 | 4.1 | 43 | – | – | > 50 | 43.1 | > 50
Cc1ccccc1C(=O)OC[C@H](Cc1ccccc1)NC(=O)[C@H](Cc1ccccc1)NC(=O)OCc1ccccc1 | – | 7.3 | 62.8 | 39.2 | 42.1 | – | > 50 | 42.8 | 39.4
COc1ccc(C(=O)OC[C@H](Cc2ccccc2)NC(=O)[C@H](Cc2ccccc2)NC(=O)OCc2ccccc2)cc1OC | – | 5.4 | 83.2 | 41.5 | 28.1 | – | > 50 | 40.3 | 34.5
O=C(N[C@@H](Cc1ccccc1)C(=O)N[C@H](COC(=O)c1ccccc1)Cc1ccccc1)OCc1ccccc1 | – | 29.5 | 75.7 | 41.1 | 25.6 | -0 | 48.8 | 38.7 | 30.2
CCC(=O)OC[C@H](Cc1ccccc1)NC(=O)[C@H](Cc1ccccc1)NC(=O)OCc1ccccc1 | – | -0 | 86.1 | > 50 | 45.6 | – | > 50 | > 50 | > 50
COc1cc([C@@H]2c3cc4c(cc3[C@@H](O[C@@H]3O[C@@H]5CO[C@@H](C)O[C@H]5[C@H](O)[C@H]3O)[C@H]3COC(=O)[C@H]23)OCO4)cc(OC)c1O [ETOPOSIDE] | – | – | – | 24 | – | – | 19.8 | 20.9 | 15.9
CC[C@@]1(O)C(=O)OCc2c1cc1n(c2=O)Cc2cc3ccccc3nc2-1 [CAMPTOTHECIN] | – | – | – | 28.7 | – | – | 13.6 | 9.45 | 10.1

Other lines, results leading:

IC50 [1] [µM] | inhibition [2] [%] | inhibition [3] [%] | IC50 (MCF7) [µM] | inhibition [4] [%] | inhibition [5] [%] | IC50 (A549) [µM] | IC50 (MGC-803) [µM] | IC50 (HeLa) [µM] | Structure (SMILES)
– | 45.2 | 63.8 | 40.6 | 19.7 | -0 | > 50 | > 50 | 49.9 | CCC(=O)OC[C@H](Cc1ccccc1)NC(=O)[C@H](CC(=O)OCc1ccccc1)NC(=O)OCc1ccccc1
– | -0 | 28.2 | 41.7 | – | – | > 50 | > 50 | 44.7 | Cc1ccccc1C(=O)OC[C@H](Cc1ccccc1)NC(=O)[C@H](CC(=O)OCc1ccccc1)NC(=O)OCc1ccccc1
– | 9.5 | 92.9 | 22.1 | 51.2 | – | 29.9 | 28.1 | 17.6 | O=C(C[C@H](NC(=O)OCc1ccccc1)C(=O)N[C@H](COC(=O)c1ccc(Cl)cc1)Cc1ccccc1)OCc1ccccc1
– | -0 | 41.4 | > 50 | – | – | > 50 | > 50 | > 50 | O=C(C[C@H](NC(=O)OCc1ccccc1)C(=O)N[C@H](COC(=O)c1ccccc1Cl)Cc1ccccc1)OCc1ccccc1
– | 20.2 | 84.6 | 27.9 | 49.8 | -0 | 47.6 | 42.3 | 39.6 | COc1ccc(C(=O)OC[C@H](Cc2ccccc2)NC(=O)[C@H](CC(=O)OCc2ccccc2)NC(=O)OCc2ccccc2)cc1OC
– | -0 | 3.2 | 36.2 | – | – | 42.4 | 38.4 | 22.6 | O=C(N[C@@H](Cc1ccccc1)C(=O)N[C@H](COC(=O)c1ccc(Cl)cc1)Cc1ccccc1)OCc1ccccc1
– | -0 | 68.4 | 40 | 20.1 | – | 46 | 32.5 | 27.9 | O=C(C[C@H](NC(=O)OCc1ccccc1)C(=O)N[C@H](COC(=O)c1ccccc1)Cc1ccccc1)OCc1ccccc1
– | 15 | 6.7 | 47.1 | – | -0 | > 50 | > 50 | > 50 | CC(=O)OC[C@H](Cc1ccccc1)NC(=O)[C@H](CC(=O)OCc1ccccc1)NC(=O)OCc1ccccc1
